The source of these data is ChEMBL document CHEMBL1153378, “Synthesis and evaluation of myxochelin analogues as antimetastatic agents” (Bioorg Med Chem, 2009).

The inhibition is how much of the control response was suppressed. The term IC50 denotes the concentration at which inhibition is half-maximal. The term inhibition in vivo denotes the share of the control response that was lost under treatment.

The nature of series [1]: Antiinvasive activity against mouse 26-L5 cells assessed as inhibition of cell invasion at 2.5 uM by Matrigel assay. In kind it is functional.
Series [2] in a line: Antiinvasive activity against mouse 26-L5 cells assessed as inhibition of cell invasion by Matrigel assay. It is filed as functional, cell-based.
Series [3] in a line: Cytotoxicity against mouse 26-L5 cells after 24 hrs. In kind it is functional, cell-based. In outline: (§1)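 Murine colon 26-L5 carcinoma cells at 1 × 10⁴ cells/well in RPMI with 10% FCS and L-glutamine, exposed to test compound at various concentrations (DMSO solutions) for 24 h. Wells PBS-washed, crystal violet stain 30 min, dye extracted with 30% acetic acid, absorbance read at 590 nm. Mean ± SD; Student's two-tailed t-test vs control.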

Series [4] in a line: Cytotoxicity against mouse 26-L5 cells at 7.5 uM after 24 hrs. In kind it is functional. In outline:
as §1

Series [5] is described as follows: Cytotoxicity against mouse 26-L5 cells at 5.6 uM after 24 hrs. In kind it is functional. In outline: as §1
For series [6], the species on record is Mus musculus. Nature of the series: Inhibition of cell migration of mouse 26-L5 cells at 2.5 uM by Matrigel assay. It is filed as functional.
The target of series [7] is Matrix metalloproteinase-9 (Mus musculus) (UniProt P41245). Kind of series: Inhibition of MMP9 in mouse 26-L5 cells at 2.5 uM by gelatin based zymography assay. In kind it is cell-based. In a few lines: (§2)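 Gelatin zymography: conditioned medium of colon 26-L5 cells run non-reducing on 10% SDS–PAGE with 0.1% gelatin. Gels rinsed twice 1 h at room temperature (50 mM Tris–HCl, 2.5% Triton X-100, 5 mM CaCl₂, 0.05% NaN₃), strips incubated 24 h at 37 °C in reaction buffer with test compound at various concentrations, then Coomassie stained. Mean ± SD, two-tailed t-test.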

Series [8] deals with 72 kDa type IV collagenase (Mus musculus) (UniProt P33434). Kind of series: Inhibition of MMP2 in mouse 26-L5 cells at 2.5 uM by gelatin based zymography assay. In kind it is cell-based. In a few lines: as §2
The species named for series [9] is Mus musculus. Nature of the series: Inhibition of mouse 26-L5 cells adhesion to extracellular matrix proteins at 2.5 uM after 24 hrs by crystal violet assay. In kind it is functional. In outline:
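Colon 26-L5 cells pre-treated with compound 24 h at 37 °C, 5% CO₂, then resuspended in RPMI/10% FCS/L-glutamine and seeded at 4 × 10⁴ cells/well on fibronectin- or Matrigel-coated wells. Attachment 1 h at 37 °C; non-adherent cells aspirated; adherent cells fixed in 20% formalin 4 °C 1 h, crystal violet stained 30 min. Mean ± SD, two-tailed t-test.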

Series [10] can be described thus: Antimetastatic activity against mouse 26-L5 cells xenografted BALB/c mouse assessed as inhibition of lung tumor metastasis at 50 mg/kg, ip dosed once daily for 14 days. In kind it is functional. Particulars: 336 h, route intraperitoneal. In outline: (§3)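 BALB/c mice injected iv via tail vein with colon 26-L5 cells in cold PBS; compound given ip at 50 mg/kg (1 mg/mouse in 200 µL PBS); controls received 200 µL PBS. Body weight followed; mice killed 14 days after inoculation, lungs fixed in Bouin's solution, surface colonies counted under dissecting microscope. Student's two-tailed t-test.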

Series [11] concerns the target 72 kDa type IV collagenase (Mus musculus) (UniProt P33434). Nature of the series: Inhibition of MMP2 in mouse 26-L5 cells at 0.25 uM by gelatin based zymography assay. In kind it is cell-based. In outline: as §2
Series [12] relates to Mus musculus. Nature of the series: Toxicity in mouse 26-L5 cells xenografted BALB/c mouse assessed as body weight loss at 50 mg/kg, ip dosed once daily for 14 days. It is filed as organism-based. The arrangement: dose 50 mg/kg, route intraperitoneal. Particulars: in vivo, 336 h. In a few lines:
as §3

Series [13] concerns the target Matrix metalloproteinase-9 (Mus musculus) (UniProt P41245). Kind of series: Inhibition of MMP9 in mouse 26-L5 cells at 0.25 uM by gelatin based zymography assay. It is filed as cell-based. In a few lines: as §2

Active and inactive are the calls of the source. No cut-off for these calls is given here.

Chain of 72 kDa type IV collagenase (Mus musculus) (P33434 whole entry): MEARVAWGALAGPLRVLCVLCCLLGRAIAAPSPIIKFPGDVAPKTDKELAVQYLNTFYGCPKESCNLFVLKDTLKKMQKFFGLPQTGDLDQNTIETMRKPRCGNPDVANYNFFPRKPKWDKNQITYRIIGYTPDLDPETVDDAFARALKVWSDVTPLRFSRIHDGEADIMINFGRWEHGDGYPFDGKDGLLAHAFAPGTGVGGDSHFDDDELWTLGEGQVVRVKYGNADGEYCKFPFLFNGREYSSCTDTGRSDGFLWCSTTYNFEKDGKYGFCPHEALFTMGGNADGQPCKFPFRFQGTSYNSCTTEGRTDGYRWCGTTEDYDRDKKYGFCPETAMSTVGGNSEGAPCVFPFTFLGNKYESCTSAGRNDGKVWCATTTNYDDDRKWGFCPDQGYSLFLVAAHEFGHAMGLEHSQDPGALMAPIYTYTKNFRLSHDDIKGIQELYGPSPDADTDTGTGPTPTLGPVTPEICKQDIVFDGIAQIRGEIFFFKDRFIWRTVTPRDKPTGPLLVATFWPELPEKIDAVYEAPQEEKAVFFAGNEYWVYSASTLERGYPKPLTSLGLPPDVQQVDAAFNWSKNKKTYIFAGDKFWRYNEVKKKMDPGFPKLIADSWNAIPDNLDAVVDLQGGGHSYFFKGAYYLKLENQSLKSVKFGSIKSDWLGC
Chain of Matrix metalloproteinase-9 (Mus musculus) (P41245 whole entry): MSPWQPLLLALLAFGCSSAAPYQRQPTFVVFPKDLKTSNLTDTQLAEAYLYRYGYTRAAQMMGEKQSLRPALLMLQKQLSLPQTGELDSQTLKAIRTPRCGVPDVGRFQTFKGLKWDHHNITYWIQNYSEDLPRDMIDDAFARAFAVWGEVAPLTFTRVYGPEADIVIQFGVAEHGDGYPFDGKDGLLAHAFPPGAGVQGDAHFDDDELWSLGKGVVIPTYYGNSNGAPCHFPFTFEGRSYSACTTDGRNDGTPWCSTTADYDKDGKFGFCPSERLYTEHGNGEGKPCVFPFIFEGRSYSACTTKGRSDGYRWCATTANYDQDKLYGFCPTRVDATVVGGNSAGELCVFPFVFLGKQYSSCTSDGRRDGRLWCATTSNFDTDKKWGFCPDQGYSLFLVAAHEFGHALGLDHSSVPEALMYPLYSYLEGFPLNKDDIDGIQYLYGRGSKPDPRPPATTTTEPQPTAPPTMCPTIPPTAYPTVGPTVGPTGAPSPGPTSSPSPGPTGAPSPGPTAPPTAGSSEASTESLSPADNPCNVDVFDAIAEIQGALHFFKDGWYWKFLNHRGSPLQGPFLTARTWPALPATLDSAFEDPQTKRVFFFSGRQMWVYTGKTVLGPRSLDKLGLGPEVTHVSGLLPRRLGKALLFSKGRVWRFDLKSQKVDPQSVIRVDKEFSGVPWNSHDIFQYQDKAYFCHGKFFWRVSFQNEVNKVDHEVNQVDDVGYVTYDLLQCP

`COC(=O)[C@H](CCCCNC(=O)c1ccccc1)NC(=O)c1cccc(O)c1O`: the inhibition at 2.5 µM in [1] turned out to be 0%. Further, the half-inhibitory concentration (IC50) was more than 2500 nM in series [2] and more than 7500 nM in series [3]. This compound displayed an inhibition at 7.5 µM in series [4] of 0%.
For the compound `O=C(NCCCC[C@@H](CNC(=O)c1cccc(O)c1O)NC(=O)c1cccc(O)c1O)c1cccc(O)c1O`, the figures for the IC50 in series [2] and in series [3] were 520 nM and more than 5600 nM, respectively. In addition, 5.6 µM produced 0% inhibition in series [5].
For `COC(=O)[C@H](CCCCNC(=O)c1cccc(OC)c1OC)NC(=O)c1cccc(OC)c1OC`, the inhibition at 2.5 µM in series [1] was 25%. Moreover, the values for the IC50 in series [2] and in series [3] were more than 2500 nM and more than 7500 nM, respectively. In addition, at 7.5 µM the inhibition in [4] was 0%.
As for `COC(=O)[C@H](CCNC(=O)c1cccc(O)c1O)NC(=O)c1cccc(O)c1O`, the inhibition at 2.5 µM in series [1] was determined as 40%. Moreover, the IC50 in [2] was more than 2500 nM; in series [3], more than 7500 nM. This compound also displayed an inhibition at 7.5 µM in series [4] of 13%.
Turning to `NC(=O)[C@H](CCCCNC(=O)c1cccc(O)c1O)NC(=O)c1ccccc1`, the IC50 in series [2] is 260 nM; in series [3], more than 7500 nM. Besides, in [4], the inhibition at 7.5 µM worked out at 0%.
Turning to `O=C(NCCCC[C@@H](CO)NC(=O)c1cccc(O)c1O)c1cccc(O)c1O`, the inhibition entry in the series listed under Mus musculus [6] and in the series filed under Mus musculus [9] was “inactive” in each case. Moreover, the results for the inhibition in series [7] and in series [8] were 39% and 35%, respectively. Besides, the IC50 is 590 nM in series [2] and more than 7500 nM in series [3]. For the same compound, at 7.5 µM the inhibition in series [4] was 20%.
`O=C(NCCCCCNC(=O)c1cccc(O)c1O)c1cccc(O)c1O`: the inhibition at 2.5 µM in series [1] worked out at 45%. Further, the IC50 in series [2] was more than 2500 nM; in series [3], 2700 nM.
As to `COC(=O)[C@H](CCCNC(=O)c1cccc(O)c1O)NC(=O)c1cccc(O)c1O`, the IC50 was 2500 nM in series [2] and more than 7500 nM in series [3]. Further, the inhibition at 7.5 µM in series [4] amounted to 45%.
For the compound `NC[C@H](CCCCNC(=O)c1cccc(O)c1O)NC(=O)c1cccc(O)c1O`, the results for the IC50 in series [2] and in [3] were 730 nM and more than 7500 nM, respectively. Besides, in [4], at 7.5 µM the inhibition was 40%.
Consider `COC(=O)[C@H](CCCCNC(=O)c1cccc(O)c1O)NC(=O)c1cccc(O)c1O`, for which the IC50 is 1500 nM in [2] and more than 7500 nM in [3]. This compound also yielded an inhibition at 7.5 µM in series [4] of 10%.
Take `N#C[C@H](CCCCNC(=O)c1cccc(O)c1O)NC(=O)c1cccc(O)c1O`: the inhibition at 2.5 µM in [1] came to 45%. The IC50 in series [2] is more than 2500 nM; in [3], 7500 nM.
For the compound `COC(=O)[C@H](CCCCNC(=O)c1cccc(O)c1O)NC(C)=O`, the IC50 is 2400 nM in [2] and more than 7500 nM in series [3]. Further, the inhibition at 7.5 µM in series [4] turned out to be 0%.
Take `COC(=O)[C@H](CCCCCNC(=O)c1cccc(O)c1O)NC(=O)c1cccc(O)c1O`: the IC50 in series [2] was 1700 nM; in series [3] it was 1600 nM.
Consider `NC(=O)[C@H](CCCCNC(=O)c1cccc(O)c1O)NC(=O)c1cccc(O)c1O`, for which the inhibition in vivo at 50 mg/kg in series [10] was 35%. The inhibition result in the series listed under Mus musculus [6] and in the series listed under Mus musculus [9] was “inactive” each time. Also, the figures for the inhibition in series [11] and in [13] were 44% and 33%, respectively. Further, the Activity result in the series on Mus musculus [12] is given as “Non-toxic”. Further, the IC50 was 91 nM in series [2] and more than 7500 nM in series [3]. In series [4], this compound came in with an inhibition at 7.5 µM of 0%.
`O=C(NCCCC[C@H](NC(=O)c1cccc(O)c1O)C(=O)NO)c1cccc(O)c1O`: the results for the IC50 in series [2] and in [3] were 980 nM and more than 7500 nM, respectively. This compound also had an inhibition at 7.5 µM in series [4] of 0%.
On the same counts, the results for `COC(=O)[C@H](CCCCNC(=O)c1cccc(O)c1O)NC(=O)c1ccccc1` are 1000 nM, more than 7500 nM and 0%.
On to `O=C(NCCCC[C@H](NC(=O)c1cccc(O)c1O)C(=O)O)c1cccc(O)c1O`, for which, in [1], the inhibition at 2.5 µM was 30%. Further, the results for the IC50 in series [2] and in series [3] were more than 2500 nM and more than 7500 nM, respectively. In addition, the inhibition at 7.5 µM in series [4] worked out at 0%.
Take `O=C(NCCCC[C@H](CO)NC(=O)c1cccc(O)c1O)c1cccc(O)c1O`: the values for the IC50 in [2] and in series [3] were 2200 nM and more than 7500 nM, respectively. In [4], this compound returned an inhibition at 7.5 µM of 30%.
